Results reported in ChEMBL document CHEMBL1770123, “SPF32629A and SPF32629B: enantioselective synthesis, determination of absolute configuration, cytotoxicity and antibacterial evaluation” (Eur J Med Chem, 2011).
In brackets after ≈: the same amount, converted by molar mass. Activity calls are given as the source filed them. No cut-off for these calls is given here.

Tests used:
[1] = tested on: Staphylococcus aureus; assay: Antimicrobial activity against methicillin-resistant Staphylococcus aureus strain 2 TB4G at 1000 ug/disc after 24 hrs by disc diffusion method; type: functional; conditions: for zone of inhibition at 1000 µg/disc: read-out: DIZ
Method in brief: (§1)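 Disc diffusion on 2.4% Mueller-Hinton agar inoculated with the strain. Paper discs 6 mm across were loaded with test compound and placed on the agar. Plates were incubated at 37 °C for 24 h. Read-out was the diameter of the inhibition zone in mm.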

[2] = tested on: Bacillus subtilis; assay: Antimicrobial activity against Bacillus subtilis at 500 ug/disc after 24 hrs by disc diffusion method; type: functional; conditions: for zone of inhibition at 500 µg/disc: read-out: DIZ
[3] = tested on: Staphylococcus epidermidis; assay: Antimicrobial activity against Staphylococcus epidermidis at 1000 ug/disc after 24 hrs by disc diffusion method; type: functional; conditions: for zone of inhibition at 1000 µg/disc: read-out: DIZ
[4] = tested on: A549; assay: Cytotoxicity against human A549 cells assessed as cell death at 10 ug after 48 hrs by MTT assay; type: functional
Method in brief: (§2)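 A549 cells were grown in DMEM with 2 mmol L-glutamine, 10% FBS, penicillin (50 IU/mL) and streptomycin, at 37 °C and 5% CO2. 1×10^4 cells/well were plated and treated 24 h later with compound diluted in medium for 48 h. Controls were DMSO-matched and untreated wells. MTT 0.4 mg/mL in PBS was added for 4 h in the dark, then DMSO for 4 h. A540 was read and reported as % live cells relative to untreated.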

[5] = tested on: A549; assay: Cytotoxicity against human A549 cells assessed as cell death at 2 ug after 48 hrs by MTT assay; type: functional; method in brief: as §2
[6] = tested on: Salmonella typhimurium; assay: Antimicrobial activity against Salmonella Typhimurium at 1000 ug/disc after 24 hrs by disc diffusion method; type: functional; conditions: for zone of inhibition at 1000 µg/disc: Salmonella enterica, read-out: DIZ
[7] = tested on: Listeria monocytogenes; assay: Antimicrobial activity against Listeria monocytogenes at 500 ug/disc after 24 hrs by disc diffusion method; type: functional
[8] = tested on: Staphylococcus aureus; assay: Antimicrobial activity against methicillin-resistant Staphylococcus aureus strain 1 TB3G at 1000 ug/disc after 24 hrs by disc diffusion method; type: functional; method in brief: as §1
[9] = tested on: A549; assay: Cytotoxicity against human A549 cells assessed as cell death at 25 ug after 48 hrs by MTT assay; type: functional; method in brief: as §2
[10] = tested on: Staphylococcus aureus; assay: Antimicrobial activity against Staphylococcus aureus at 500 ug/disc after 24 hrs by disc diffusion method; type: functional; method in brief: as §1
[11] = tested on: Klebsiella pneumoniae; assay: Antimicrobial activity against Klebsiella pneumoniae at 1000 ug/disc after 24 hrs by disc diffusion method; type: functional; conditions: for zone of inhibition at 1000 µg/disc: read-out: DIZ
[12] = tested on: Escherichia coli; assay: Antimicrobial activity against Escherichia coli at 500 ug/disc after 24 hrs by disc diffusion method; type: functional; conditions: for zone of inhibition at 500 µg/disc: read-out: DIZ
[13] = tested on: Salmonella typhimurium; assay: Antimicrobial activity against Salmonella Typhimurium at 500 ug/disc after 24 hrs by disc diffusion method; type: functional; conditions: for zone of inhibition at 500 µg/disc: Salmonella enterica, read-out: DIZ
[14] = tested on: Staphylococcus aureus; assay: Antimicrobial activity against methicillin-resistant Staphylococcus aureus strain 1 TB3G at 500 ug/disc after 24 hrs by disc diffusion method; type: functional; method in brief: as §1
[15] = tested on: A549; assay: Cytotoxicity against human A549 cells assessed as cell death at 5 ug after 48 hrs by MTT assay; type: functional; method in brief: as §2
[16] = tested on: Klebsiella pneumoniae; assay: Antimicrobial activity against Klebsiella pneumoniae at 500 ug/disc after 24 hrs by disc diffusion method; type: functional; conditions: for zone of inhibition at 500 µg/disc: read-out: DIZ
[17] = tested on: Staphylococcus aureus; assay: Antimicrobial activity against Staphylococcus aureus at 1000 ug/disc after 24 hrs by disc diffusion method; type: functional
[18] = tested on: Staphylococcus aureus; assay: Antimicrobial activity against methicillin-resistant Staphylococcus aureus strain 2 TB4G at 500 ug/disc after 24 hrs by disc diffusion method; type: functional; conditions: for zone of inhibition at 500 µg/disc: read-out: DIZ; method in brief: as §1
[19] = tested on: A549; assay: Cytotoxicity against human A549 cells assessed as cell death at 1 ug after 48 hrs by MTT assay; type: functional; method in brief: as §2
[20] = tested on: Staphylococcus aureus; assay: Antimicrobial activity against methicillin-resistant Staphylococcus aureus strain 4 TB5G at 1000 ug/disc after 24 hrs by disc diffusion method; type: functional; method in brief: as §1
[21] = tested on: Staphylococcus epidermidis; assay: Antimicrobial activity against Staphylococcus epidermidis at 500 ug/disc after 24 hrs by disc diffusion method; type: functional
[22] = tested on: Bacillus subtilis; assay: Antimicrobial activity against Bacillus subtilis at 1000 ug/disc after 24 hrs by disc diffusion method; type: functional; conditions: for zone of inhibition at 1000 µg/disc: read-out: DIZ
[23] = tested on: Escherichia coli; assay: Antimicrobial activity against Escherichia coli at 1000 ug/disc after 24 hrs by disc diffusion method; type: functional; conditions: for zone of inhibition at 1000 µg/disc: read-out: DIZ
[24] = tested on: Listeria monocytogenes; assay: Antimicrobial activity against Listeria monocytogenes at 1000 ug/disc after 24 hrs by disc diffusion method; type: functional
[25] = tested on: Staphylococcus aureus; assay: Antimicrobial activity against methicillin-resistant Staphylococcus aureus strain 4 TB5G at 500 ug/disc after 24 hrs by disc diffusion method; type: functional; method in brief: as §1
[26] = tested on: A549; assay: Cytotoxicity against human A549 cells after 48 hrs by MTT assay; type: functional, cell-based; conditions: A549, 48 h
Method in brief: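 A549 cells were kept in DMEM with 2 mM L-glutamine, 10% FBS, penicillin 50 IU/mL and streptomycin at 37 °C under 5% CO2. 1×10^4 cells per well were treated 24 h after seeding with compounds diluted in medium for 48 h. MTT (0.4 mg/mL in PBS) was added for 4 h in the dark, formazan was dissolved in DMSO for 4 h and absorbance read at 540 nm. Viability was expressed as % of untreated cells, and IC50 was derived.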

[27] = Inhibition of human elastase
[28] = molecular target: T1, Chymase (Homo sapiens, UniProt P23946); assay: Inhibition of human chymase
T1 sequence (P23946 whole entry): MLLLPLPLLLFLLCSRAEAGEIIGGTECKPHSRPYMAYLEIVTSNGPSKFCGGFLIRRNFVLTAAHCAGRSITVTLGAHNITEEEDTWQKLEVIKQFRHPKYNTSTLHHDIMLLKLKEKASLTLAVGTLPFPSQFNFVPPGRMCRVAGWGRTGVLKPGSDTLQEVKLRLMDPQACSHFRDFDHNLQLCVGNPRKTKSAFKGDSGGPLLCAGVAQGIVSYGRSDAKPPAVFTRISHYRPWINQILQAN

[29] = tested on: Staphylococcus aureus; assay: Antimicrobial activity against methicillin-resistant Staphylococcus aureus strain 1 TB3G after 24 hrs by microdilution method; type: functional
Method in brief: (§3)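 Growth was judged by turbidity. The MIC was taken as the lowest concentration giving the lowest growth.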

[30] = tested on: Staphylococcus aureus; assay: Antimicrobial activity against methicillin-resistant Staphylococcus aureus strain 4 TB5G after 24 hrs by microdilution method; type: functional; method in brief: as §3
[31] = tested on: Staphylococcus epidermidis; assay: Antimicrobial activity against Staphylococcus epidermidis after 24 hrs by microdilution method; type: functional
Method in brief: (§4)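 Growth was judged by turbidity, and the MIC was taken as the minimum concentration giving the lowest growth. Amikacin served as reference.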

[32] = tested on: Escherichia coli; assay: Antimicrobial activity against Escherichia coli after 24 hrs by microdilution method; type: functional; method in brief: as §4
[33] = tested on: Staphylococcus aureus; assay: Antimicrobial activity against methicillin-resistant Staphylococcus aureus strain 2 TB4G after 24 hrs by microdilution method; type: functional; method in brief: as §3
[34] = tested on: Listeria monocytogenes; assay: Antimicrobial activity against Listeria monocytogenes after 24 hrs by microdilution method; type: functional; method in brief: as §4
[35] = tested on: Klebsiella pneumoniae; assay: Antimicrobial activity against Klebsiella pneumoniae after 24 hrs by microdilution method; type: functional; method in brief: as §4
[36] = tested on: Staphylococcus aureus; assay: Antimicrobial activity against Staphylococcus aureus after 24 hrs by microdilution method; type: functional; method in brief: as §4
[37] = tested on: Salmonella typhimurium; assay: Antimicrobial activity against Salmonella Typhimurium after 24 hrs by microdilution method; type: functional, Salmonella enterica subsp. enterica serovar Typhimurium; conditions: Salmonella enterica; method in brief: as §4
[38] = tested on: Bacillus subtilis; assay: Antimicrobial activity against Bacillus subtilis after 24 hrs by microdilution method; type: functional; method in brief: as §4
[39] = Salmonella enterica subsp. enterica serovar Typhimurium

SMILES: CC(C)CC(=O)O[C@@H](c1ccccc1)c1cc(O)cc(=O)[nH]1
- zone of inhibition at 1000 µg/disc [1]: 26 mm
- zone of inhibition at 500 µg/disc [2]: 13 mm
- diameter of the inhibition zone (DIZ) [3]: inactive
- Activity [4]: 47.62%
- Activity [5]: 27.71%
- diameter of the inhibition zone (DIZ) [6, 39]: inactive
- diameter of the inhibition zone (DIZ) [7]: inactive
- diameter of the inhibition zone (DIZ) [8]: inactive
- Activity [9]: 63.2%
- diameter of the inhibition zone (DIZ) [10]: inactive
- zone of inhibition at 1000 µg/disc [11]: 25 mm
- zone of inhibition at 500 µg/disc [12]: 16 mm
- diameter of the inhibition zone (DIZ) [13, 39]: inactive
- diameter of the inhibition zone (DIZ) [14]: inactive
- Activity [15]: 38.96%
- zone of inhibition at 500 µg/disc [16]: 15 mm
- diameter of the inhibition zone (DIZ) [17]: inactive
- zone of inhibition at 500 µg/disc [18]: 14 mm
- Activity [19]: 9.96%
- diameter of the inhibition zone (DIZ) [20]: inactive
- diameter of the inhibition zone (DIZ) [21]: inactive
- zone of inhibition at 1000 µg/disc [22]: 23 mm
- zone of inhibition at 1000 µg/disc [23]: 26 mm
- diameter of the inhibition zone (DIZ) [24]: inactive
- diameter of the inhibition zone (DIZ) [25]: inactive
- IC50 [26]: 11 µM

SMILES: CC(C)CC(=O)OC(c1ccccc1)c1cc(O)cc(=O)[nH]1 (racemic)
- diameter of the inhibition zone (DIZ) [1]: inactive
- diameter of the inhibition zone (DIZ) [2]: inactive
- IC50 [27]: 4.9 µg/mL (≈ 16.3 µM)
- zone of inhibition at 1000 µg/disc [3]: 9 mm
- Activity [4]: 50.21%
- Activity [5]: 25.54%
- zone of inhibition at 1000 µg/disc [6]: 13 mm
- diameter of the inhibition zone (DIZ) [7]: inactive
- diameter of the inhibition zone (DIZ) [8]: inactive
- Activity [9]: 74.02%
- diameter of the inhibition zone (DIZ) [10]: inactive
- diameter of the inhibition zone (DIZ) [11]: inactive
- diameter of the inhibition zone (DIZ) [12]: inactive
- zone of inhibition at 500 µg/disc [13]: 7 mm
- diameter of the inhibition zone (DIZ) [14]: inactive
- Activity [15]: 37.22%
- diameter of the inhibition zone (DIZ) [16]: inactive
- diameter of the inhibition zone (DIZ) [17]: inactive
- IC50 [28]: 0.83 µM
- diameter of the inhibition zone (DIZ) [18]: inactive
- Activity [19]: 8.22%
- diameter of the inhibition zone (DIZ) [20]: inactive
- diameter of the inhibition zone (DIZ) [21]: inactive
- diameter of the inhibition zone (DIZ) [22]: inactive
- diameter of the inhibition zone (DIZ) [23]: inactive
- diameter of the inhibition zone (DIZ) [24]: inactive
- diameter of the inhibition zone (DIZ) [25]: inactive
- IC50 [26]: 28 µM

SMILES: CC(C)CC(=O)O[C@H](c1ccccc1)c1cc(O)c(C(=O)O)c(=O)[nH]1
- zone of inhibition at 1000 µg/disc [1]: 10 mm
- zone of inhibition at 500 µg/disc [2]: 8 mm
- MIC [29]: > 100 µg/mL
- zone of inhibition at 1000 µg/disc [3]: 20 mm
- Activity [4]: 77.84%
- Activity [5]: 30.76%
- MIC [30]: > 100 µg/mL
- zone of inhibition at 1000 µg/disc [6]: 20 mm
- zone of inhibition at 500 µg/disc ([7]; read-out: DIZ): 7 mm
- zone of inhibition at 1000 µg/disc ([8]; read-out: DIZ): 13 mm
- Activity [9]: 78.76%
- MIC [31]: 25 µg/mL (≈ 72.4 µM)
- zone of inhibition at 500 µg/disc ([10]; read-out: DIZ): 11 mm
- MIC [32]: 50 µg/mL (≈ 145 µM)
- zone of inhibition at 1000 µg/disc [11]: 20 mm
- MIC [33]: > 100 µg/mL
- zone of inhibition at 500 µg/disc [12]: 10 mm
- zone of inhibition at 500 µg/disc [13]: 9 mm
- zone of inhibition at 500 µg/disc ([14]; read-out: DIZ): 7 mm
- Activity [15]: 44.92%
- MIC [34]: 100 µg/mL (≈ 290 µM)
- MIC [35]: > 100 µg/mL
- zone of inhibition at 500 µg/disc [16]: 9 mm
- zone of inhibition at 1000 µg/disc ([17]; read-out: DIZ): 18 mm
- zone of inhibition at 500 µg/disc [18]: 6 mm
- Activity [19]: 10.46%
- zone of inhibition at 1000 µg/disc ([20]; read-out: DIZ): 11 mm
- MIC [36]: > 100 µg/mL
- MIC [37]: > 100 µg/mL
- zone of inhibition at 500 µg/disc ([21]; read-out: DIZ): 12 mm
- zone of inhibition at 1000 µg/disc [22]: 15 mm
- zone of inhibition at 1000 µg/disc [23]: 18 mm
- zone of inhibition at 1000 µg/disc ([24]; read-out: DIZ): 15 mm
- MIC [38]: 100 µg/mL (≈ 290 µM)
- zone of inhibition at 500 µg/disc ([25]; read-out: DIZ): 5 mm
- IC50 [26]: 8 µM
